Laboratory results as given in ChEMBL document CHEMBL1240512, “Discovery of a potent and selective noncovalent linear inhibitor of the hepatitis C virus NS3 protease (BI 201335)” (J Med Chem, 2010).

Tests used:
[1] = Inhibition of HCV NS3 protease; parameters: species or system Hepacivirus hominis
Outline: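 Genotype 1b NS3-NS4A (0.5 nM) with 5 μM fluorogenic depsipeptide substrate anthranilyl-DDIVPAbu[C(O)-O]AMY(3-NO2)-TW-OH in 50 mM Tris-HCl pH 8.0, 0.25 M sodium citrate, 0.01% dodecyl maltoside, 1 mM TCEP, 5% DMSO; 60-70 min at 23 °C, stopped with 1 M MES pH 5.8; product fluorescence read; IC50 from percent inhibition by nonlinear fit.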

Hepatitis C virus = test: Antiviral activity against HCV Con1 by cell based-luciferase reporter gene assay; assay type: functional, organism-based, Hepacivirus hominis
Outline: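 Bicistronic luciferase reporter replicon cells (Con1 genotype 1b NS2-NS5B) exposed to compound for 72 h; luciferase read with Bright-Glo substrate by luminescence. EC50 fitted by nonlinear regression.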

[2] = Oral bioavailability in rat at 5 mg/kg; assay type: ADME, organism-based; settings: in vivo
Outline: (§1)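 Male Sprague-Dawley rats (275-300 g), fasted overnight with 10% dextrose in water; single oral gavage 5 mg/kg in 0.5% Methocel/0.3% Tween-80 (10 mL/kg). Carotid cannula sampling at 0-8 h; plasma pooled from three rats per time point, solid-phase extracted, LC-MS quantified; noncompartmental analysis. F derived using the 2 mg/kg iv arm.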

[3] = Half life in rat at 2 mg/kg, iv; assay type: ADME, organism-based; parameters: dose 2 mg/kg, route intravenous; settings: in vivo
Outline: (§2)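 Male Sprague-Dawley rats (275-300 g), fasted overnight with 10% dextrose water access, given 2 mg/kg intravenously. Blood drawn via right carotid cannula at 5 min and 0.25-8 h; plasma pooled from three animals per time point, solid-phase extraction, LC-MS measurement; parameters from noncompartmental analysis.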

[4] = Clearance in rat at 2 mg/kg, iv; assay type: ADME, organism-based; parameters: dose 2 mg/kg, route intravenous; settings: in vivo; outline: as §2
[5] = Cmax in rat at 5 mg/kg, po; assay type: ADME, organism-based; parameters: dose 5 mg/kg, route oral; settings: in vivo; outline: as §1
[6] = AUC (0 to infinity) in rat at 5 mg/kg, po; assay type: ADME, organism-based; parameters: time infinity, dose 5 mg/kg, route oral; settings: plasma; outline: as §1
[7] = Volume of distribution at steady state in rat at 2 mg/kg, iv; assay type: ADME, organism-based; parameters: dose 2 mg/kg, route intravenous; settings: in vivo, read-out: Vdss; outline: as §2

Row | Compound | IC50 [1] [nM] | EC50 (Hepatitis C virus) [nM] | bioavailability [2] [%] | half-life [3] [h] | clearance [4] [mL/min/kg] | Cmax [5] [nM] | AUC(0-inf) [6] [µM·h] | Vd [7] [L/kg]
1 | C=C[C@@H]1C[C@]1(NC(=O)[C@@H]1C[C@@H](Oc2cc(-c3csc(NC(=O)CC)n3)nc3c(C)c(OC)ccc23)CN1C(=O)[C@@H](NC(=O)OC1CCCC1)C(C)(C)C)C(=O)O | 10 | 17 | 56 | 1.7 | 15 | 820 | 3.5 | 1.8
2 | C=C[C@@H]1C[C@]1(NC(=O)[C@@H]1C[C@@H](Oc2cc(-c3csc(NC(=O)OC)n3)nc3c(Br)c(OC)ccc23)CN1C(=O)[C@@H](NC(=O)OC1CCCC1)C(C)(C)C)C(=O)O | 6 | 3 | – | – | – | – | – | –
3 | C=C[C@@H]1C[C@]1(NC(=O)[C@@H]1C[C@@H](Oc2cc(-c3csc(NC(=O)CC(C)(C)C)n3)nc3cc(OC)ccc23)CN1C(=O)[C@@H](NC(=O)OC1CCCC1)C(C)(C)C)C(=O)O | 17 | 68 | 39 | 1.2 | 14 | 1100 | 2.8 | 0.83
4 | C=C[C@@H]1C[C@]1(NC(=O)[C@@H]1C[C@@H](Oc2cc(-c3csc(NC(C)C)n3)nc3c(C)c(OC)ccc23)CN1C(=O)[C@@H](NC(=O)OC1CCCC1)C(C)(C)C)C(=O)O | 15 | 40 | – | – | – | – | – | –
5 | C=C[C@@H]1C[C@]1(NC(=O)[C@@H]1C[C@@H](Oc2cc(-c3csc(NC(C)C)n3)nc3cc(OC)ccc23)CN1C(=O)[C@@H](NC(=O)OC1CCCCC1)C(C)(C)C)C(=O)O | 18 | 90 | – | – | – | – | – | –
6 | C=C[C@@H]1C[C@]1(NC(=O)[C@@H]1C[C@@H](Oc2cc(-c3csc(NC(=O)CC)n3)nc3c(Cl)c(OC)ccc23)CN1C(=O)[C@@H](NC(=O)OC1CCCC1)C(C)(C)C)C(=O)O | 7 | 11 | – | – | – | – | – | –
7 | C=C[C@@H]1C[C@]1(NC(=O)[C@@H]1C[C@@H](Oc2cc(-c3csc(NC(C)=O)n3)nc3c(C)c(OC)ccc23)CN1C(=O)[C@@H](NC(=O)OC1CCCC1)C(C)(C)C)C(=O)O | 8 | 19 | – | – | – | – | – | –
8 | COc1ccc2c(O[C@@H]3C[C@H]4C(=O)N[C@]5(C(=O)O)C[C@H]5/C=C\CCCCC[C@H](NC(=O)OC5CCCC5)C(=O)N4C3)cc(-c3csc(NC(C)C)n3)nc2c1 [CILUPREVIR] | 3 | 2 | – | – | – | – | – | –

Now from value to compound:

Row | IC50 [1] [nM] | EC50 (Hepatitis C virus) [nM] | bioavailability [2] [%] | half-life [3] [h] | clearance [4] [mL/min/kg] | Cmax [5] [nM] | AUC(0-inf) [6] [µM·h] | Vd [7] [L/kg] | Compound
9 | 320 | – | – | – | – | – | – | – | C=C[C@@H]1C[C@]1(NC(=O)[C@@H]1C[C@@H](Oc2cc(-c3csc(NC(C)C)n3)nc3cc(OC)ccc23)CN1C(=O)[C@@H](O)C(C)(C)C)C(=O)O
10 | 6 | 6 | – | – | – | – | – | – | C=C[C@@H]1C[C@]1(NC(=O)[C@@H]1C[C@@H](Oc2cc(-c3csc(NC(=O)OC(C)C)n3)nc3c(Br)c(OC)ccc23)CN1C(=O)[C@@H](NC(=O)OC1CCCC1)C(C)(C)C)C(=O)O
11 | 3 | 3 | – | – | – | – | – | – | C=C[C@@H]1C[C@]1(NC(=O)[C@@H]1C[C@@H](Oc2cc(-c3csc(NC(=O)C(C)C)n3)nc3c(Br)c(OC)ccc23)CN1C(=O)[C@@H](NC(=O)OC1CCCC1)C(C)(C)C)C(=O)O [FALDAPREVIR]
12 | 43 | – | – | – | – | – | – | – | C=C[C@@H]1C[C@]1(NC(=O)[C@@H]1C[C@@H](Oc2cc(-c3csc(NC(C)C)n3)nc3cc(OC)ccc23)CN1C(=O)[C@@H](NC(=O)OC(C)(C)C)C(C)(C)C)C(=O)O
13 | 5 | 34 | – | – | – | – | – | – | C=C[C@@H]1C[C@]1(NC(=O)[C@@H]1C[C@@H](Oc2cc(-c3csc(NC(C)=O)n3)nc3cc(OC)ccc23)CN1C(=O)[C@@H](NC(=O)OC1CCCC1)C(C)(C)C)C(=O)O
14 | 14 | 45 | 54 | 2.6 | 24 | 790 | 2.4 | 3.7 | C=C[C@@H]1C[C@]1(NC(=O)[C@@H]1C[C@@H](Oc2cc(-c3csc(NC(C)C)n3)nc3cc(OC)ccc23)CN1C(=O)[C@@H](NC(=O)OC1CCCC1)C(C)(C)C)C(=O)O
15 | 12 | 110 | – | – | – | – | – | – | C=C[C@@H]1C[C@]1(NC(=O)[C@@H]1C[C@@H](Oc2cc(-c3csc(NC(C)C)n3)nc3cc(OC)ccc23)CN1C(=O)[C@@H](NC(=O)OC1CCC1)C(C)(C)C)C(=O)O
16 | 7 | 36 | – | – | – | – | – | – | C=C[C@@H]1C[C@]1(NC(=O)[C@@H]1C[C@@H](Oc2cc(-c3csc(NC(=O)CC)n3)nc3c(F)c(OC)ccc23)CN1C(=O)[C@@H](NC(=O)OC1CCCC1)C(C)(C)C)C(=O)O
17 | 7 | 5 | – | – | – | – | – | – | C=C[C@@H]1C[C@]1(NC(=O)[C@@H]1C[C@@H](Oc2cc(-c3csc(NC(=O)CC)n3)nc3c(Br)c(OC)ccc23)CN1C(=O)[C@@H](NC(=O)OC1CCCC1)C(C)(C)C)C(=O)O
18 | 14 | 550 | – | – | – | – | – | – | C=C[C@@H]1C[C@]1(NC(=O)[C@@H]1C[C@@H](Oc2cc(-c3ccccc3)nc3cc(OC)ccc23)CN1C(=O)[C@@H](NC(=O)OC1CCCC1)C(C)(C)C)C(=O)O
